Test system: U-937
Assay: Cytotoxicity in UV-irradiated human U937 cells exposed to photosensitizer for 2 hrs before irradiation for 20 mins by WST-1 assay
Assay type: functional, cell-based
Conditions: U-937, light or radiation study
In short: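 Compounds were made up as 8 mM DMSO stocks and diluted into culture medium so that final DMSO on cells stayed below 0.5%. Cells were tested across a concentration range both in the dark and with light exposure. Values are the average of at least three independent runs.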

Compound	IC50
c1ccc2c(c1)[nH]c1ccccc12 [CARBAZOLE]	5.56 µM
C1=Cc2ccccc2Nc2ccccc21 [IMINOSTILBENE]	2.58 µM
c1ccc(C2c3ccccc3Nc3ccccc32)cc1	0.17 µM
c1ccc2c(c1)Nc1ccccc1O2 [PHENOXAZINE]	14.5 µM
c1ccc2c(c1)Nc1ccccc1S2 [PHENOTHIAZINE]	1.39 µM
c1ccc2c(c1)Cc1ccccc1N2 [ACRIDAN]	0.68 µM

From ChEMBL document CHEMBL2062459, “Type 1 Phototherapeutic Agents. 2. Cancer Cell Viability and ESR Studies of Tricyclic Diarylamines” (ACS Med Chem Lett, 2012)
